What was measured:
Candida albicans [1] = test: Antifungal activity against pharmacoresistant Candida albicans AIDS68 infected in Wistar rat estrogen-dependent fungal vaginitis model assessed as fungal burden at 10 ug administered intravaginally 48 hrs after fungal infection measured on day 5 after infection; format: functional, Vagina
How it was run: (§1)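 Oophorectomized female Wistar rats (80-100 g) got 0.5 mg estradiol benzoate s.c. Six days later they were inoculated intravaginally with >10⁷ YPD-grown yeast cells (28 °C, washed, hemocytometer-counted) in 0.1 mL saline. Treatment was given intravaginally at 1, 24 and 48 h post-challenge. Burden was counted by culturing 100 μL vaginal fluid on Sabouraud-chloramphenicol (50 μg/mL) agar, as CFU/mL ×1000, through day 28.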

Candida albicans [2] = test: Antifungal activity against pharmacoresistant Candida albicans AIDS68 infected in Wistar rat estrogen-dependent fungal vaginitis model assessed as fungal burden at 10 ug administered intravaginally 48 hrs after fungal infection measured on day 28 after infection; format: functional, Vagina; how it was run: as §1
Candida albicans [3] = test: Antifungal activity against Candida albicans SA40 infected in Wistar rat estrogen-dependent fungal vaginitis model assessed as fungal burden at 10 ug administered intravaginally 48 hrs after fungal infection measured on day 7 after infection; format: functional, Vagina; how it was run: as §1
Candida albicans [4] = test: Antifungal activity against Candida albicans SA40 infected in Wistar rat estrogen-dependent fungal vaginitis model assessed as fungal burden at 10 ug administered intravaginally 1 hr after fungal infection measured within 1 day of infection; format: functional, Vagina; how it was run: as §1
Candida albicans [5] = test: Antifungal activity against pharmacoresistant Candida albicans AIDS68 infected in Wistar rat estrogen-dependent fungal vaginitis model assessed as fungal burden at 10 ug administered intravaginally 1 hr after fungal infection measured on day 1 after infection; format: functional, Vagina; how it was run: as §1
Candida albicans [6] = test: Antifungal activity against Candida albicans SA40 infected in Wistar rat estrogen-dependent fungal vaginitis model assessed as fungal burden at 10 ug administered intravaginally 48 hrs after fungal infection measured on day 5 after infection; format: functional, Vagina; how it was run: as §1
Candida albicans [7] = test: Antifungal activity against pharmacoresistant Candida albicans AIDS68 infected in Wistar rat estrogen-dependent fungal vaginitis model assessed as fungal burden at 10 ug administered intravaginally 1 hr after fungal infection measured within 1 day of infection; format: functional, Vagina; how it was run: as §1
Candida albicans [8] = test: Antifungal activity against pharmacoresistant Candida albicans AIDS68 infected in Wistar rat estrogen-dependent fungal vaginitis model assessed as fungal burden at 10 ug administered intravaginally 48 hrs after fungal infection measured on day 21 after infection; format: functional, Vagina; how it was run: as §1
Candida albicans [9] = test: Antifungal activity against Candida albicans SA40 infected in Wistar rat estrogen-dependent fungal vaginitis model assessed as fungal burden at 10 ug administered intravaginally 1 hr after fungal infection measured on day 1 after infection; format: functional, Vagina; how it was run: as §1
Candida albicans [10] = test: Antifungal activity against Candida albicans SA40 infected in Wistar rat estrogen-dependent fungal vaginitis model assessed as fungal burden at 10 ug administered intravaginally 48 hrs after fungal infection measured on day 14 after infection; format: functional, Vagina; how it was run: as §1
Candida albicans [11] = test: Antifungal activity against Candida albicans SA40 infected in Wistar rat estrogen-dependent fungal vaginitis model assessed as fungal burden at 10 ug administered intravaginally 24 hrs after fungal infection measured on day 2 after infection; format: functional, Vagina; how it was run: as §1
Candida albicans [12] = test: Antifungal activity against Candida albicans SA40 infected in Wistar rat estrogen-dependent fungal vaginitis model assessed as fungal burden at 10 ug administered intravaginally 48 hrs after fungal infection measured on day 28 after infection; format: functional, Vagina; how it was run: as §1
Candida albicans [13] = test: Antifungal activity against pharmacoresistant Candida albicans AIDS68 infected in Wistar rat estrogen-dependent fungal vaginitis model assessed as fungal burden at 10 ug administered intravaginally 24 hrs after fungal infection measured on day 2 after infection; format: functional, Vagina; how it was run: as §1
Candida albicans [14] = test: Antifungal activity against Candida albicans SA40 infected in Wistar rat estrogen-dependent fungal vaginitis model assessed as fungal burden at 10 ug administered intravaginally 48 hrs after fungal infection measured on day 21 after infection; format: functional, Vagina; how it was run: as §1
Candida albicans [15] = test: Antifungal activity against pharmacoresistant Candida albicans AIDS68 infected in Wistar rat estrogen-dependent fungal vaginitis model assessed as fungal burden at 10 ug administered intravaginally 48 hrs after fungal infection measured on day 7 after infection; format: functional, Vagina; how it was run: as §1
Candida albicans [16] = test: Antifungal activity against pharmacoresistant Candida albicans AIDS68 infected in Wistar rat estrogen-dependent fungal vaginitis model assessed as fungal burden at 10 ug administered intravaginally 48 hrs after fungal infection measured on day 14 after infection; format: functional, Vagina; how it was run: as §1
Candida albicans [17] = test: Antifungal activity against pharmacoresistant Candida albicans AIDS68 infected in Wistar rat estrogen-dependent fungal vaginitis model assessed as fungal burden at 10 uM administered intravaginally 48 hrs after fungal infection measured on day 28 after infection; format: functional, Vagina; how it was run: as §1
Candida albicans [18] = test: Antifungal activity against Candida albicans SA40 infected in Wistar rat estrogen-dependent fungal vaginitis model assessed as fungal burden at 10 uM administered intravaginally 24 hrs after fungal infection measured on day 2 after infection; format: functional, Vagina
How it was run: (§2)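 Oophorectomized female Wistar rats (80-100 g), given 0.5 mg estradiol benzoate subcutaneously, were challenged intravaginally six days later with >10⁷ YPD-grown yeast cells in 0.1 mL saline. Compound at 10 μM was instilled intravaginally at 1, 24 and 48 h post-challenge. Vaginal fluid samples (100 μL) were plated on Sabouraud agar with chloramphenicol (50 μg/mL), and burden was expressed as CFU/mL ×1000.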

Candida albicans [19] = test: Antifungal activity against pharmacoresistant Candida albicans AIDS68 infected in Wistar rat estrogen-dependent fungal vaginitis model assessed as fungal burden at 10 uM administered intravaginally 48 hrs after fungal infection measured on day 7 after infection; format: functional, Vagina; how it was run: as §1
Candida albicans [20] = test: Antifungal activity against pharmacoresistant Candida albicans AIDS68 infected in Wistar rat estrogen-dependent fungal vaginitis model assessed as fungal burden at 10 uM administered intravaginally 24 hrs after fungal infection measured on day 2 after infection; format: functional, Vagina; how it was run: as §1
Candida albicans [21] = test: Antifungal activity against Candida albicans SA40 infected in Wistar rat estrogen-dependent fungal vaginitis model assessed as fungal burden at 10 uM administered intravaginally 48 hrs after fungal infection measured on day 21 after infection; format: functional, Vagina; how it was run: as §2
Candida albicans [22] = test: Antifungal activity against Candida albicans SA40 infected in Wistar rat estrogen-dependent fungal vaginitis model assessed as fungal burden at 10 uM administered intravaginally 1 hr after fungal infection measured within 1 day of infection; format: functional, Vagina; how it was run: as §1
[23] = molecular target: Secreted aspartic protease 2 (Candida albicans) (UniProt P0CS83); test: Inhibition of Candida albicans SAP2 at 20 uM by spectrophotometry relative to pepstatin A
Secreted aspartic protease 2 (Candida albicans), sequence (P0CS83 57-398 limits assumed): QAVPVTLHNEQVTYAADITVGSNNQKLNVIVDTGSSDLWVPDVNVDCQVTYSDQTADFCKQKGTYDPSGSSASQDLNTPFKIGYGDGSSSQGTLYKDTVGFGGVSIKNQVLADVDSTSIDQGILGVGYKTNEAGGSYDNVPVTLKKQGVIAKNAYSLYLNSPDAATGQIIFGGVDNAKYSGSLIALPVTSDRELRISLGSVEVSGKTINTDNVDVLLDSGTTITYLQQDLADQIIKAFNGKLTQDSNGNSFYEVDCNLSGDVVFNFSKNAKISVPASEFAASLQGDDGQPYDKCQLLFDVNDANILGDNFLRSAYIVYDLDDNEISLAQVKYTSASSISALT
How it was run: (§3)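 Sample was mixed with 1% (w/v) BSA substrate in 50 mM sodium citrate, pH 3.2, plus SAP2 protease (1 μg/mL stock solution) and incubated 30 min at 37 °C. The reaction was stopped with 10% TCA, kept 30 min on ice, and centrifuged; supernatant A280 was read. Percent inhibition was taken from ΔOD, with control proteinase minus proteinase plus pepstatin A set as 100%.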

Candida albicans [24] = test: Antifungal activity against Candida albicans SA40 infected in Wistar rat estrogen-dependent fungal vaginitis model assessed as fungal burden at 10 uM administered intravaginally 48 hrs after fungal infection measured on day 7 after infection; format: functional, Vagina; how it was run: as §2
Candida albicans [25] = test: Antifungal activity against Candida albicans SA40 infected in Wistar rat estrogen-dependent fungal vaginitis model assessed as fungal burden at 10 uM administered intravaginally 48 hrs after fungal infection measured on day 5 after infection; format: functional, Vagina; how it was run: as §2
Candida albicans [26] = test: Antifungal activity against Candida albicans SA40 infected in Wistar rat estrogen-dependent fungal vaginitis model assessed as fungal burden at 10 uM administered intravaginally 48 hrs after fungal infection measured on day 28 after infection; format: functional, Vagina; how it was run: as §1
Candida albicans [27] = test: Antifungal activity against Candida albicans SA40 infected in Wistar rat estrogen-dependent fungal vaginitis model assessed as fungal burden at 10 uM administered intravaginally 1 hr after fungal infection measured on day 1 after infection; format: functional, Vagina; how it was run: as §2
[28] = molecular target: Secreted aspartic protease 2 (Candida albicans) (UniProt P0CS83); test: Inhibition of Candida albicans SAP2 at 2 uM by spectrophotometry relative to pepstatin A; how it was run: as §3
Candida albicans [29] = test: Antifungal activity against Candida albicans SA40 infected in Wistar rat estrogen-dependent fungal vaginitis model assessed as fungal burden at 10 uM administered intravaginally 48 hrs after fungal infection measured on day 14 after infection; format: functional, Vagina; how it was run: as §2
[30] = molecular target: Secreted aspartic protease 2 (Candida albicans) (UniProt P0CS83); test: Inhibition of Candida albicans SAP2 at 0.02 uM by spectrophotometry relative to pepstatin A; how it was run: as §3
Candida albicans [31] = test: Antifungal activity against pharmacoresistant Candida albicans AIDS68 infected in Wistar rat estrogen-dependent fungal vaginitis model assessed as fungal burden at 10 uM administered intravaginally 1 hr after fungal infection measured on day 1 after infection; format: functional, Vagina; how it was run: as §1
Candida albicans [32] = test: Antifungal activity against pharmacoresistant Candida albicans AIDS68 infected in Wistar rat estrogen-dependent fungal vaginitis model assessed as fungal burden at 10 uM administered intravaginally 48 hrs after fungal infection measured on day 14 after infection; format: functional, Vagina; how it was run: as §1
Candida albicans [33] = test: Antifungal activity against pharmacoresistant Candida albicans AIDS68 infected in Wistar rat estrogen-dependent fungal vaginitis model assessed as fungal burden at 10 uM administered intravaginally 48 hrs after fungal infection measured on day 5 after infection; format: functional, Vagina; how it was run: as §1
[34] = molecular target: Secreted aspartic protease 2 (Candida albicans) (UniProt P0CS83); test: Inhibition of Candida albicans SAP2 at 10 uM by spectrophotometry relative to pepstatin A; how it was run: as §3
[35] = molecular target: Secreted aspartic protease 2 (Candida albicans) (UniProt P0CS83); test: Inhibition of Candida albicans SAP2 at 0.2 uM by spectrophotometry relative to pepstatin A; how it was run: as §3
Candida albicans [36] = test: Antifungal activity against pharmacoresistant Candida albicans AIDS68 infected in Wistar rat estrogen-dependent fungal vaginitis model assessed as fungal burden at 10 uM administered intravaginally 48 hrs after fungal infection measured on day 21 after infection; format: functional, Vagina; how it was run: as §1

| SMILES | Activity (Candida albicans [1]) [×10³ CFU/ml] | Activity (Candida albicans [3]) [×10³ CFU/ml] | Activity (Candida albicans [4]) [×10³ CFU/ml] | Activity (Candida albicans [5]) [×10³ CFU/ml] | Activity (Candida albicans [6]) [×10³ CFU/ml] | Activity (Candida albicans [8]) [×10³ CFU/ml] | Activity (Candida albicans [9]) [×10³ CFU/ml] | Activity (Candida albicans [10]) [×10³ CFU/ml] | Activity (Candida albicans [11]) [×10³ CFU/ml] | Activity (Candida albicans [12]) [×10³ CFU/ml] | Activity (Candida albicans [13]) [×10³ CFU/ml] | Activity (Candida albicans [14]) [×10³ CFU/ml] | Activity (Candida albicans [15]) [×10³ CFU/ml] | Activity (Candida albicans [16]) [×10³ CFU/ml] | Activity (Candida albicans [17]) [×10³ CFU/ml] | Activity (Candida albicans [18]) [×10³ CFU/ml] | Activity (Candida albicans [19]) [×10³ CFU/ml] | Activity (Candida albicans [20]) [×10³ CFU/ml] | Activity (Candida albicans [21]) [×10³ CFU/ml] | Activity (Candida albicans [22]) [×10³ CFU/ml] | further results |
| --- | --- | --- | --- | --- | --- | --- | --- | --- | --- | --- | --- | --- | --- | --- | --- | --- | --- | --- | --- | --- | --- |
| OC(Cn1cncn1)(Cn1cncn1)c1ccc(F)cc1F [FLUCONAZOLE] | 61 | 11.7 | 100 | 100 | 25.7 | 11.7 | 53.5 | 5 | 49.7 | 0 | 93 | 1.25 | 44 | 18.7 |  |  |  |  |  |  | Activity (Candida albicans [2]): 0 ×10³ CFU/ml; Activity (Candida albicans [7]): >100 ×10³ CFU/ml |
| CC(C)C[C@@H](CO)NC(=O)[C@@H]1O[C@H]2CN(Cc3ccccc3)C(=O)[C@@H]1O2 |  |  |  |  |  |  |  |  |  |  |  |  |  |  | 0 | 58 | 22.8 | 55.4 | 4.2 | 100 | inhibition [23]: 71%; Activity (Candida albicans [24]): 28.8 ×10³ CFU/ml; Activity (Candida albicans [25]): 35.8 ×10³ CFU/ml; Activity (Candida albicans [26]): 2.2 ×10³ CFU/ml; Activity (Candida albicans [27]): 61 ×10³ CFU/ml; inhibition [28]: 6.9%; Activity (Candida albicans [29]): 14 ×10³ CFU/ml; inhibition [30]: 1.4%; Activity (Candida albicans [31]): 61.6 ×10³ CFU/ml; Activity (Candida albicans [32]): 11.2 ×10³ CFU/ml; Activity (Candida albicans [33]): 26.8 ×10³ CFU/ml; inhibition [34]: 61% |
| CC(C)CC(=O)N[C@H](C(=O)N[C@H](C(=O)N[C@@H](CC(C)C)[C@@H](O)CC(=O)N[C@@H](C)C(=O)N[C@@H](CC(C)C)[C@@H](O)CC(=O)O)C(C)C)C(C)C [PEPSTATIN] | 37.2 | 28 | >100 | 58.4 | 32.4 | 3.8 | 56.8 | 9.4 | 51 | 0 | 52 | 5 | 30 | 19.8 |  |  |  |  |  |  |  |
| O=C([C@@H]1O[C@H]2CN(Cc3ccccc3)C(=O)[C@@H]1O2)N1CCCCC1 |  |  |  |  |  |  |  |  |  |  |  |  |  |  | 0 | 57.6 | 23.2 | 62.6 | 8 | >100 | inhibition [35]: 19%; inhibition [23]: 74%; Activity (Candida albicans [24]): 30.6 ×10³ CFU/ml; Activity (Candida albicans [25]): 39.2 ×10³ CFU/ml; Activity (Candida albicans [36]): 3.4 ×10³ CFU/ml; Activity (Candida albicans [26]): 1.2 ×10³ CFU/ml; Activity (Candida albicans [27]): 70 ×10³ CFU/ml; inhibition [28]: 50%; Activity (Candida albicans [29]): 14.4 ×10³ CFU/ml; inhibition [30]: 0%; Activity (Candida albicans [31]): 71.8 ×10³ CFU/ml; Activity (Candida albicans [32]): 12.8 ×10³ CFU/ml; Activity (Candida albicans [33]): 40.6 ×10³ CFU/ml; inhibition [34]: 67% |

Reference: ChEMBL document CHEMBL1157639, “Identification of inhibitors of drug-resistant Candida albicans strains from a library of bicyclic peptidomimetic compounds” (2010)
